This note sets out measurements from ChEMBL document CHEMBL1135605, “Preparation and characterization of platinum(II) and (IV) complexes of 1,3-diaminepropane and 1,4-diaminebutane: circumvention of cisplatin resistance and DNA interstrand cross-link formation in CH1cisR ovarian tumor cells” (J Med Chem, 2002).

In assay [1] the test system is PAM212. Briefly: Compound was evaluated against normal Pam 212 cell line. It counts as functional, cell-based, Mus musculus. The method in brief: (§1)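 MTT cell survival assay. Compounds dissolved in 10 mM NaClO4 in distilled water, with 1 mg/mL stocks freshly prepared. Final concentrations 0–200 μM added to the cultures. Survival read 24 h later by absorbance at 520 nm. IC50 (concentration giving 50% cell killing) taken from % survival vs concentration curves. Run in quadruplicate.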

In assay [2] the test system is CH1. Briefly: Compound was evaluated against human Ovarian carcinoma cell line CH1. It counts as functional, cell-based. The method in brief:
as §1

The subject of assay [3] is PAM212. Put plainly: Compound was evaluated against transformed murine keratinocytes Pam 212-ras cell line. It counts as functional, cell-based, Mus musculus. The method in brief: as §1
Assay [4] relates to A2780. Briefly: Compound was evaluated against human Ovarian carcinoma cell line A2780cisR. The assay is classed as functional, cell-based. The method in brief: as §1
In assay [5] the test system is A2780. Briefly: Compound was evaluated against human Ovarian carcinoma cell line A2780. The assay is classed as functional, cell-based. The method in brief: as §1
The subject of assay [6] is CH1. Put plainly: Compound was evaluated against human Ovarian carcinoma cell line CH1cisR. It counts as functional, cell-based. The method in brief: as §1

A word on the IC50: it is the concentration that gives 50% inhibition. A high value points to lower potency.

For the substance CARBOPLATIN, the IC50 is above 200 µM with PAM212 [1]; 52 µM in the assay on CH1 [2]; above 200 µM with PAM212 [3]; 178 µM with A2780 [4]; 18 µM with A2780 [5]; 185 µM with CH1 [6].

Turning to CISPLATIN, the IC50 worked out at 44 µM in the assay on PAM212 [1]; 6 µM in the assay on CH1 [2]; 72 µM in the assay with PAM212 [3]; 36 µM in the assay with A2780 [4]; 2 µM in the assay on A2780 [5]; 25 µM with CH1 [6].

For “Cis-[Pt(1,3-diaminebutane)2(O-Succinate)2]”, the half-maximal inhibitory concentration (IC50) with PAM212 [1], with CH1 [2], with PAM212 [3], with A2780 [4], with A2780 [5] and in the assay with CH1 [6] was above 200 µM each time.

In the case of “Cis-[Pt(1,3-diaminebutane)2(OH)2] 1,1-cyclobutanedicarboxylate”, the half-maximal inhibitory concentration (IC50) in the assay with PAM212 [1], in the assay on CH1 [2], in the assay with PAM212 [3], with A2780 [4], in the assay with A2780 [5] and with CH1 [6] was above 200 µM in each case.

Consider “Cis-[Pt(1,3-diaminebutane)2] 1,1-cyclobutanedicarboxylate”, for which the IC50 in the assay with PAM212 [1], in the assay with CH1 [2], with PAM212 [3], in the assay with A2780 [4], with A2780 [5] and in the assay with CH1 [6] was above 200 µM each time.

Take “Cis-[Pt(1,3-diaminebutane) 1,1-cyclobutanedicarboxylate]”: the IC50 is 100 µM in the assay with PAM212 [1]; 3.3 µM with CH1 [2]; 42 µM in the assay on PAM212 [3]; 0.74 µM in the assay with A2780 [4]; 0.32 µM in the assay on A2780 [5]; 6 µM with CH1 [6].

For the substance “Cis-[Pt(1,3-diaminepropane)2(O-Glutarate)2]”, the IC50 with PAM212 [1], with CH1 [2], with PAM212 [3], with A2780 [4], in the assay with A2780 [5] and in the assay on CH1 [6] was above 200 µM in each case.

“Cis-[Pt(1,3-diaminepropane)2(O-Maleate)2]”: the IC50 in the assay on PAM212 [1], in the assay on CH1 [2], with PAM212 [3], with A2780 [4], in the assay on A2780 [5] and in the assay on CH1 [6] was above 200 µM in each case.

Take “Cis-[Pt(1,3-diaminepropane)2(O-Succinate)2]”: the half-maximal inhibitory concentration (IC50) in the assay on PAM212 [1], in the assay with CH1 [2], in the assay on PAM212 [3], with A2780 [4], with A2780 [5] and in the assay with CH1 [6] was above 200 µM in each case.

Turning to “Cis-[Pt(1,3-diaminepropane)2(OH)2] 1,1-cyclobutanedicarboxylate”, the IC50 in the assay with PAM212 [1], in the assay on CH1 [2], in the assay on PAM212 [3], with A2780 [4], with A2780 [5] and in the assay with CH1 [6] was above 200 µM throughout.

As to “Cis-[Pt(1,3-diaminepropane)2] 1,1-cyclobutanedicarboxylate”, the IC50 with PAM212 [1], in the assay with CH1 [2], in the assay on PAM212 [3], with A2780 [4], in the assay on A2780 [5] and in the assay on CH1 [6] was above 200 µM each time.

For the substance “Cis-[Pt(1,3-diaminepropane) 1,1-cyclobutanedicarboxylate]”, the IC50 in the assay on PAM212 [1] was determined as 85 µM; in the assay on CH1 [2], 4.5 µM; with PAM212 [3], 64 µM; with A2780 [4], 1 µM; in the assay on A2780 [5], 0.3 µM; with CH1 [6], 8 µM.
